Results: ChEMBL document CHEMBL1221186, “Enhancement of capillary leakage and restoration of lymphocyte egress by a chiral S1P1 antagonist in vivo” (Nat Chem Biol, 2006)
Blank lines part the entries; values can stand above or below the compound they belong to. Calls of active or inactive are those of the source. The calls are words filed in the database; no cut-off is given here.

Experiments:
[1] = target: T1, Sphingosine 1-phosphate receptor 1 (Homo sapiens, UniProt P21453); assay: Antagonist activity at human S1P1 receptor expressed in CHO cells assessed as inhibition of S1P-induced [35S]GTPgamma binding; format: functional, cell-based
Procedure, shortened: (§1)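 Membranes from CHO cells stably expressing human S1P1. [35S]GTPγS binding with serial dilutions of S1P or SEW2871 added (1–10 µg protein per well), with or without 30 min antagonist preincubation. Binding was normalized to the percentage induced by maximal S1P. Ki derived from the agonist EC50 shift.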

Mus musculus [2] = assay: Inhibition of SEW2871-induced lymphocyte egress in C57BL1/6J mouse assessed as blood lymphocyte sequestration at 10 to 20 mg/kg, ip; format: functional, organism-based
Procedure, shortened: (§2)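 C57BL6 mice were given antagonist i.p. (10 mg/kg, or 3 mg/kg where stated) at the time of oral SEW2871 (up to 20 mg/kg) or vehicle. At 5 h, EDTA blood was taken for full blood counts and differential counts on a veterinary autoanalyzer calibrated for mouse. Blood lymphocyte data pooled n=12 per group; Student's t-test.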

Mus musculus [3] = assay: Inhibition of SEW2871-induced lymphocyte maturation in C57BL1/6J mouse assessed as medullary thymocyte phenotypic maturation at 10 to 20 mg/kg, ip; format: functional, organism-based
Procedure, shortened: (§3)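 Mice received oral SEW2871 (20 mg/kg) with or without i.p. antagonist (10 mg/kg). Thymi were removed at 5 h and CD69 on single-positive CD4+ thymocytes was measured by flow cytometry. n=3.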

Mus musculus [4] = organism: Mus musculus; assay: Inhibition of SEW2871-induced protection against VEGF-induced capillary leakage in Balb/cByJ mouse assessed as skin leakage of Evans blue dye from plasma into interstitial spaces by Miles assay; format: functional, organism-based; conditions: Skin of body
Procedure, shortened: (§4)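 Male Balb/cByJ mice (30 g) got i.p. vehicle (10 mM Na2CO3, 2% β-hydroxypropyl-cyclodextran) or antagonist 10 mg/kg, then oral SEW2871 20 mg/kg or vehicle. At 4.5 h, 0.5% Evans blue was given i.v. Intradermal murine VEGF165 (100 ng) or PBS/0.1% BSA was injected in triplicate. After 30 min, skin biopsies were extracted in formamide at 58 °C and read at 565 nm (VEGF minus BSA). ANOVA/Bonferroni.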

[5] = target: T1, Sphingosine 1-phosphate receptor 1; assay: Antagonist activity at human S1P1 receptor expressed in CHO cells assessed as inhibition of SEW2871-induced [35S]GTPgamma binding; format: functional, cell-based; procedure, shortened: as §1
Mus musculus [6] = assay: Toxicity in ip dosed C57BL1/6J mouse assessed as induction of spontaneous pulmonary edema by Evan blue dye leakage assay; format: organism-based; conditions: in vivo
Mus musculus [7] = assay: Inhibition of SEW2871-induced lymphopenia in C57BL1/6J mouse at 3 mg/kg, ip; format: functional, organism-based; parameters: dose 3 mg/kg; procedure, shortened: as §2
Mus musculus [8] = assay: Effect on CD69 expression in single positive CD4+ thymocytes in thymic medulla of C57BL1/6J mouse at 10 mg/kg, ip by FACS method; format: organism-based; parameters: dose 10 mg/kg, route intraperitoneal; conditions: in vivo; procedure, shortened: as §3
[9] = target: Sphingosine 1-phosphate receptor 2 (Homo sapiens) (UniProt O95136); assay: Antagonist activity at human S1P2 receptor expressed in CHO cells assessed as inhibition of S1P-induced [35S]GTPgamma binding at 10 uM; format: functional, cell-based
Procedure, shortened: (§5)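 Membranes from CHO cells expressing human S1P2, S1P3 or S1P5. [35S]GTPγS binding with serial dilutions of S1P added to membranes (1–10 µg protein per well), with or without 30 min preincubation. Antagonist concentrations were as previously described.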

[10] = target: Sphingosine 1-phosphate receptor 5 (Homo sapiens) (UniProt Q9H228); assay: Agonist activity at human S1P5 receptor expressed in CHO cells assessed as stimulation of [35S]GTPgamma binding at 10 uM; format: functional, cell-based; procedure, shortened: as §5
[11] = target: T1, Sphingosine 1-phosphate receptor 1; assay: Inhibition of GFP-tagged human S1P1 receptor internalization expressed in HEK293 cells at 10 uM by fluorimetric assay; format: cell-based
[12] = Plasma concentration in mouse at 10 mg/kg, ip after 5 hrs; format: ADME, organism-based; parameters: dose 10 mg/kg, route intraperitoneal
Procedure, shortened: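 Plasma concentration measured by LC-MS in mice 5 h after i.p. injection of 10 mg/kg.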

[13] = target: T1, Sphingosine 1-phosphate receptor 1; assay: Antagonist activity at human S1P1 receptor expressed in CHO cells assessed as inhibition of S1P-induced ERK1/2 phosphorylation at 10 uM by Western blot; format: functional, cell-based
Procedure, shortened: (§6)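 CHO cells stably expressing human S1P1 or S1P3 were grown to 50% confluence and serum-starved for 16 h. Cells were preincubated 1 h with antagonist at 10 µM, then stimulated 5 min with S1P or SEW2871 in serum-free medium with 0.1% fatty-acid-free BSA. Western blots of lysates gave phospho-ERK1/2 and phospho-Akt band intensities normalized to total ERK1/2 or Akt. n≥3.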

[14] = Volume of distribution at steady state in cannulated rat at 1 mg/kg, iv by LC-MS method; format: ADME, organism-based; parameters: dose 1 mg/kg, route intravenous; conditions: in vivo, read-out: Vdss
Procedure, shortened: (§7)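 Cannulated rats (n=3) were given 1 mg/kg i.v. Plasma levels were followed by LC-MS to derive half-life, steady-state volume of distribution and plasma clearance.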

[15] = target: Sphingosine 1-phosphate receptor 3 (Homo sapiens) (UniProt Q99500); assay: Antagonist activity at human S1P3 receptor expressed in CHO cells assessed as inhibition of S1P-induced [35S]GTPgamma binding at 10 uM; format: functional, cell-based; procedure, shortened: as §5
[16] = target: Sphingosine 1-phosphate receptor 3 (Homo sapiens) (UniProt Q99500); assay: Agonist activity at human S1P3 receptor expressed in CHO cells assessed as stimulation of [35S]GTPgamma binding at 10 uM; format: functional, cell-based; procedure, shortened: as §5
Mus musculus [17] = assay: Inhibition of SEW2871-induced medullary arrest of T cells in inguinal lymph nodes of BALB/c mouse at 10 mg/kg, iv by FITC-conjugated dextran staining based In vivo two-photon imaging method; format: functional, organism-based; parameters: dose 10 mg/kg; conditions: T-cell
Procedure, shortened: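 Adoptively transferred CFSE-labelled CD4+ T cells in BALB/c mice. Mice were dosed orally with SEW2871 (10 mg/kg), and the inguinal lymph node was imaged by intravital two-photon microscopy 4–6 h later. Medullary sinus labelled with footpad rhodamine-dextran. Antagonist 10 mg/kg given i.v. during imaging; instantaneous T-cell velocities tracked in medulla and cortex.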

[18] = target: Sphingosine 1-phosphate receptor 3 (Homo sapiens) (UniProt Q99500); assay: Antagonist activity at human S1P3 receptor expressed in CHO cells assessed as inhibition of S1P-induced ERK1/2 phosphorylation at 10 uM by Western blot; format: functional, cell-based; procedure, shortened: as §6
[19] = target: T1, Sphingosine 1-phosphate receptor 1; assay: Antagonist activity at human S1P1 receptor expressed in CHO cells assessed as inhibition of S1P-induced Akt phosphorylation at 10 uM by Western blot; format: functional, cell-based; procedure, shortened: as §6
[20] = Plasma clearance in cannulated rat at 1 mg/kg, iv by LC-MS method; format: ADME, organism-based; parameters: dose 1 mg/kg, route intravenous; procedure, shortened: as §7
[21] = Half life in cannulated rat at 1 mg/kg, iv by LC-MS method; format: ADME, organism-based; parameters: dose 1 mg/kg, route intravenous; conditions: in vivo; procedure, shortened: as §7
Mus musculus [22] = organism: Mus musculus; assay: Potentiation of VEGF-induced capillary leakage in Balb/cByJ mouse assessed as skin leakage of Evans blue dye from plasma into interstitial spaces Miles assay; format: functional, organism-based; conditions: Skin of body; procedure, shortened: as §4
[23] = target: T1, Sphingosine 1-phosphate receptor 1; assay: Antagonist activity at human S1P1 receptor expressed in CHO cells assessed as inhibition of SEW2871-induced ERK1/2 phosphorylation at 10 uM by Western blot; format: functional, cell-based; procedure, shortened: as §6
[24] = target: Sphingosine 1-phosphate receptor 3 (Homo sapiens) (UniProt Q99500); assay: Antagonist activity at human S1P3 receptor expressed in CHO cells assessed as inhibition of S1P-induced Akt phosphorylation at 10 uM by Western blot; format: functional, cell-based; procedure, shortened: as §6
Mus musculus [25] = assay: Toxicity in ip dosed C57BL1/6J mouse assessed as effect on percentage of lymphocyte within total WBCs counts in peripheral blood at 10 mg/kg, ip; format: organism-based; parameters: dose 10 mg/kg, route intraperitoneal; conditions: in vivo; procedure, shortened: as §2
[26] = target: Sphingosine 1-phosphate receptor 5 (Homo sapiens) (UniProt Q9H228); assay: Antagonist activity at human S1P5 receptor expressed in CHO cells assessed as inhibition of S1P-induced [35S]GTPgamma binding at 10 uM; format: functional, cell-based; procedure, shortened: as §5
Mus musculus [27] = assay: Inhibition of SEW2871-induced loss of CD69 expression in single positive CD4+ thymocytes in thymic medulla of C57BL1/6J mouse at 10 mg/kg, ip by FACS method; format: functional, organism-based; parameters: dose 10 mg/kg; procedure, shortened: as §3
[28] = target: Sphingosine 1-phosphate receptor 2 (Homo sapiens) (UniProt O95136); assay: Agonist activity at human S1P2 receptor expressed in CHO cells assessed as stimulation of [35S]GTPgamma binding at 10 uM; format: functional, cell-based; procedure, shortened: as §5
[29] = target: T1, Sphingosine 1-phosphate receptor 1; assay: Antagonist activity at human S1P1 receptor expressed in CHO cells assessed as inhibition of SEW2871-induced Akt phosphorylation at 10 uM by Western blot; format: functional, cell-based; procedure, shortened: as §6
Mus musculus [30] = assay: Toxicity in ip dosed C57BL1/6J mouse assessed as effect on lymphocyte number at 10 mg/kg, ip; format: organism-based; parameters: dose 10 mg/kg, route intraperitoneal; conditions: in vivo; procedure, shortened: as §2

Sequence of Sphingosine 1-phosphate receptor 3 (Homo sapiens) (Q99500 whole entry): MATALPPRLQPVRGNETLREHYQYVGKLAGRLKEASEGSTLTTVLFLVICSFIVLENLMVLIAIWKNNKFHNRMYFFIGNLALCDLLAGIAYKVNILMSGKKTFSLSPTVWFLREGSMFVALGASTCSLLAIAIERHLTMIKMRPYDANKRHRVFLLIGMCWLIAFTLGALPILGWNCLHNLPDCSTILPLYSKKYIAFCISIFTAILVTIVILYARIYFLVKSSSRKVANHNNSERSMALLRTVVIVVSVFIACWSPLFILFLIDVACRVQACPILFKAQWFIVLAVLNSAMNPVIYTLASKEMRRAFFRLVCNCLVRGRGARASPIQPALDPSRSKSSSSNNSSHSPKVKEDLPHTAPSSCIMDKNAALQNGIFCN
T1 sequence (P21453 whole entry): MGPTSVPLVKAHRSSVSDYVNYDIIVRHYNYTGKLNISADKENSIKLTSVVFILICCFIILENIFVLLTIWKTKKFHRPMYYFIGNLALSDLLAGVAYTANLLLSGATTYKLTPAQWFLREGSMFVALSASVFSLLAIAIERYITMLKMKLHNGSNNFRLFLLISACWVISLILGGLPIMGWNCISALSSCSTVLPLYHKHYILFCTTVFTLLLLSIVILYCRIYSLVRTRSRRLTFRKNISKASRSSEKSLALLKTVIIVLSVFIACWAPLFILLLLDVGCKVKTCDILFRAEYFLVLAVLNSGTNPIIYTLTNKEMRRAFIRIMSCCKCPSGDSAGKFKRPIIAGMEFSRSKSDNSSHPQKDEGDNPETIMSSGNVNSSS
Sequence of Sphingosine 1-phosphate receptor 2 (Homo sapiens) (O95136 whole entry): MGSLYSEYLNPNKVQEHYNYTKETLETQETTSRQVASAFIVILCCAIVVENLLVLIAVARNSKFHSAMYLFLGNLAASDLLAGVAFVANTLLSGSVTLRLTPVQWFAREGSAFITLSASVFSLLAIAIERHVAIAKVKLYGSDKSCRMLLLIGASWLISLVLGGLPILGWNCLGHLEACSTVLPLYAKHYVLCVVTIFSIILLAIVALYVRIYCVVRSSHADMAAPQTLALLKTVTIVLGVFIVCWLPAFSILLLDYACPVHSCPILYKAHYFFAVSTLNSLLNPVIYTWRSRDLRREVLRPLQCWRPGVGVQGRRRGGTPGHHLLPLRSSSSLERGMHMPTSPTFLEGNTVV
Sequence of Sphingosine 1-phosphate receptor 5 (Homo sapiens) (Q9H228 whole entry): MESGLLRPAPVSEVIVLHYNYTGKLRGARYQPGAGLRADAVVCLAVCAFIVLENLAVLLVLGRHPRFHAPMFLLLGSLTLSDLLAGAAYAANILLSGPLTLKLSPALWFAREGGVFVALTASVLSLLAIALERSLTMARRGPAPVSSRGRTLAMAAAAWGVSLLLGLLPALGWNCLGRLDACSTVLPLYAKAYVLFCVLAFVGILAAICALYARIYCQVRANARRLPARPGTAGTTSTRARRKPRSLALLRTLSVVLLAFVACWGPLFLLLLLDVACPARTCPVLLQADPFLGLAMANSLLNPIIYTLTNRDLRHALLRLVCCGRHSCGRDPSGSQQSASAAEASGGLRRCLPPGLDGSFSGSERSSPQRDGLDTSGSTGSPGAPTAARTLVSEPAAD

Ki [1]: 4.63 µM
Ki [5]: 2.84 µM
Compound: CCCCCCc1cccc(NC(=O)[C@@H](N)CCP(=O)(O)O)c1
inhibition (Mus musculus [2]): inactive
inhibition (Mus musculus [3]): inactive
inhibition (Mus musculus [4]): inactive
Activity (Mus musculus [6]): Non-toxic

Ki [1]: 0.077 µM
inhibition [9]: inactive
Activity [10]: inactive
inhibition [11]: Active
concentration at 5 h [12]: 268 nM
inhibition [13]: > 70%
Vd [14]: 0.46 L/kg
inhibition [15]: inactive
Activity [16]: inactive
inhibition [18]: inactive
inhibition [19]: > 70%
clearance [20]: 4.63 mL/min/kg
half-life [21]: 1.22 h
inhibition [23]: Active
inhibition [24]: inactive
inhibition [26]: inactive
Activity [28]: inactive
inhibition [29]: Active
Ki [5]: 0.018 µM
Compound: CCCCCCc1cccc(NC(=O)[C@H](N)CCP(=O)(O)O)c1
inhibition (Mus musculus [7]): Active
Activity (Mus musculus [8]): Non-toxic
inhibition (Mus musculus [2]): Active
inhibition (Mus musculus [3]): Active
inhibition (Mus musculus [17]): Active
inhibition (Mus musculus [4]): Active
Activity (Mus musculus [22]): Active
Activity (Mus musculus [25]): Non-toxic
inhibition (Mus musculus [27]): Active
Activity (Mus musculus [30]): Non-toxic
Activity (Mus musculus [6]): Dose-dependent effect
